The list is not random: actives were taken first. Their share in the collection is about 4.9%.
STAT3 activator: increases IL-6 driven STAT3 reporter signal. U3A cells, IL-6 STAT3-luciferase reporter, luminescence; 100% = signal with IL-6 EC80 alone. activation (% of control), % at 5.6 µM. hit rate 0.91% among 190,000;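 active = activation above the screen-wide mean of compound activation plus 3 SD, cut at about 130% in these data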;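 note: 0% = background luminescence of wells with medium and substrate only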
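Detection: reporter luminescence signal / Assay system: STAT1-lacking human U3A cells, STAT3 luciferase reporter / Incubation: compound pre-incubation 1 h before IL-6, then 6 h stimulation at 37 °C / Control set: IL-6-only high control / Read-out: % activation relative to IL-6 control / Probe or stimulus: Interleukin-6, 33 ng/mL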
STAT3 blocker: STAT3 signaling inhibition | U3A cells, IL-6 STAT3-luciferase reporter, luminescence; host cell line lacks STAT1 | inhibition, % at 5.5 µM | hit rate 0.89% among 190,000;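 active = inhibition above the mean inhibition across all screened compounds plus 3 SD, cut at about 44% in these data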;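 note: 0% = DMSO only wells and 100% = 100 µM nifuroxazide control wells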
STAT1 blocker: inhibitors of IFN-gamma induced STAT1 signaling; hit rate 0.35% among 200,000; inhibition, % at 5.5 µM; NIH 3T3 STAT1-luciferase reporter, luminescence;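 active = inhibition above a set limit, the mean inhibition across all tested compounds plus 3 SD, cut at about 34% in these data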;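 note: 0% = IFN-gamma with DMSO and 100% = IFN-gamma with 300 µM nifuroxazide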
APP 5'UTR act: APP 5'UTR luciferase reporter activation; SH-SY5Y APP 5'UTR luciferase reporter, luminescence; zero percent = DMSO vehicle wells; activation, % at 2 µM; hit rate 1% among 190,000;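 active = activation above a set limit, based on mean plus 3 SD of controls, cut at about 140% in these data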
STAT1 act: activators of IFN-gamma induced STAT1 signaling; hit rate 2.6% among 200,000; activation (% of control), % at 5.5 µM; NIH 3T3 STAT1-luciferase reporter, luminescence; 100% = IFN-gamma alone, no compound;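 active = activation above the screen-wide mean activation plus 3 SD, cut at about 130% in these data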;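 note: raw ratio to IFN-gamma control signal so 100% means no change and 0% no light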
NF-kB expr up: NF-kB expression increase, human neuronal cells; NF-kB reporter expression; active compounds read high; fold change at 12.5 µM; hit rate 1.6% among 190,000; AID 1239; in the data active = fold change above about 3.3
* = called active by the depositor; . = no result given.

SMILES | STAT3 activator | STAT3 blocker | STAT1 blocker | APP 5'UTR act | STAT1 act | NF-kB expr up
Cc1cc(C2=NNC(=NC3CCCCC3)SC2)c(C)n1-c1c(C)n(C)n(-c2ccccc2)c1=O | 111 | -13 | 2 | 6 | 99 | 0.92
COCCN(CCOC)c1ncnc2c1cnn2-c1ccc(Cl)cc1 | 86 | 19 | -30 | 42 | 127 | 1.1
CCOc1ccc(-c2cc(C(=O)O)c3ccccc3n2)c(OCC)c1 | 135* | -38 | -4 | -1 | 104 | 1.1
O=C(CNC(=S)N(Cc1ccccc1)Cc1cccnc1)NCCN1CCOCC1 | 105 | 2 | 0 | -8 | 100 | 1.2
COCCn1c(SCC(=O)c2c[nH]c3ccccc23)nnc1-c1ccncc1 | 136* | -42 | 4 | 2 | 97 | 0.97
O=S(=O)(c1ccc(F)c(F)c1F)N1CCN(C(=S)Nc2ccccc2)CC1 | 104 | -4 | -1 | 15 | 100 | 0.7
Cc1ccc(Nc2ncnc3ccccc23)cc1 | 89 | 15 | -34 | 149* | 130* | 2.9
Cc1ccccc1OCc1nnc2c3cnn(C)c3ncn12 | 99 | 7 | -43 | 12 | 139* | 2
CN(Cc1ccccc1)S(=O)(=O)c1cccc(C(=O)O)c1 | 106 | 6 | -7 | 9 | 106 | 1.3
O=S1(=O)CCN2C(c3cccc4ccccc34)=CSC2=N1 | 104 | -4 | -3 | -10 | 103 | 0.92
CCCS/C(N)=N/N=C/c1cc(C)ccc1O | 101 | 3 | -18 | 150* | 117 | 11*
O=C(c1cc2ccccc2c(=O)o1)N1CCCCCC1 | 100 | -1 | -17 | 30 | 116 | 1.1
CCN(CC)S(=O)(=O)c1ccc(NC(=O)COC(=O)CNS(=O)(=O)/C=C/c2ccccc2)cc1 | 104 | -5 | 2 | -15 | 98 | 0.97
COC(=O)c1c(NC(C)=O)sc(C(=O)Nc2ccccc2F)c1C | 90 | 14 | -17 | 2 | 117 | 1.2
O=C(Nc1cccc2nsnc12)c1ccc(-c2ccc(Br)cc2)o1 | 129 | -22 | -1 | 14 | 101 | 1.6
Cc1ccc2nc(-c3sc4nc(C)ccc4c3N)[nH]c2c1 | 82 | 23 | -19 | 114 | 118 | 5.9*
CCOc1ccc(NC(=O)C(=S)NC2CCCCC2)cc1 | 105 | -3 | -31 | 57 | 126 | 1.6
Cc1cc(C2=NNC(=NC3CC3)SC2)c(C)n1-c1ccccc1F | 14 | 102* | 89* | -70 | 21 | 0.18
COc1ccc(/C=C/C(=O)c2ccc(NC3=NCCCS3)cc2)cc1OC | 86 | 21 | 26 | 1 | 76 | 1.5
COc1ccc(/C=C/C2=NN(C)C(=O)CC2)cc1 | 86 | 19 | -31 | 149* | 127 | 3.4*
COCCOC(=O)c1[nH]c2c(c1C)C(=O)CC(c1ccc(F)cc1)C2 (configuration not stated) | 85 | 23 | 12 | 16 | 89 | 1.8
COc1n[nH]c(C(=O)Nc2nc3ccccc3s2)c1[N+](=O)[O-] | 123 | -22 | -41 | 17 | 134* | 1.5
CC(=C/c1ccco1)/C=N/N1CCN(c2ccccc2)CC1 | 94 | 11 | -31 | 66 | 128 | 3.9*
CCOc1ccc(NC(=O)c2oc3ccccc3c2NC(=O)CC)cc1 | 82 | 25 | -21 | 64 | 119 | 5.1*
COc1ccc2nc(NC(=O)C3CCCO3)sc2c1 (configuration not stated) | 81 | 31 | -56 | 138* | 150* | 3.5*
SMILES | STAT3 activator | STAT3 blocker | STAT1 blocker | APP 5'UTR act | STAT1 act | NF-kB expr up
COCCn1c(C)cc(C(=O)COC(=O)c2cc3c(s2)CCC3)c1C | 108 | -6 | -39 | 17 | 136* | 1
CCCCCCOC1(c2ccccc2)OC(=O)c2ccccc21 (configuration not stated) | 105 | 2 | 2 | 14 | 98 | 0.84
CC(C)OC(=O)c1ccc(NC(=O)C2C3CC4OC(=O)C2C4C3)cc1 (configuration not stated) | 113 | -12 | -36 | 47 | 133* | 1.2
CCOc1ccc(-n2c(SCC(=O)Nc3cc(C)on3)nc3c([nH]c4ccccc43)c2=O)cc1 | 102 | 2 | 4 | 4 | 97 | 1.1
COc1ccc(-c2csc(CCN3N=C(C)CC3=O)n2)cc1 | 106 | -6 | 6 | -15 | 93 | 1
Nc1ccccc1-c1nc2ccccc2s1 | 132 | -35 | -47 | 119 | 144* | 2.4
CCn1c(C)nc2cc(C(=O)N/N=C/c3cccc(O)c3O)ccc21 | 86 | 21 | -21 | -26 | 117 | 2.6
COC(=O)c1sccc1NC(=O)Nc1ccc(Cl)c(Cl)c1 | 108 | -1 | -49 | 16 | 144* | 2.4
COc1cccc(NC(=O)c2cc(CN3C(=O)c4ccccc4C3=O)ccc2OC)c1 | 89 | 13 | 3 | 27 | 98 | 1.2
Cc1ccccc1-c1nnc(-c2ccccc2)o1 | 104 | 2 | -33 | 138* | 131* | 4.2*
CCn1c(CNc2ccc(Cl)cc2)nnc1SCC#N | 105 | -4 | 2 | -7 | 97 | 1.1
Cc1ccc(CNC(=O)c2ccc([N+](=O)[O-])o2)cc1 | 86 | 22 | 6 | 5 | 95 | 3.5*
O=S(=O)(c1ccc2oc3ccc(S(=O)(=O)N4CCCCC4)cc3c2c1)N1CCCCC1 | 109 | -9 | 5 | 0 | 96 | 1
CCc1cc(C(=O)NNC(=S)Nc2cc(C)ccc2C)cs1 | 93 | 12 | 2 | 25 | 98 | 1.2
Cc1ccc(O)c(-c2cc(-c3cccc(F)c3)n[nH]2)c1 | 132 | -37 | -6 | 43 | 93 | 5*
Cc1ccc(C(=O)/C=C\Nc2ccc(C)c(C)c2)cc1 | 96 | 6 | -39 | 170* | 136* | 2.4
O=C(COC(=O)c1cccnc1Cl)c1ccccc1 | 103 | 1 | -33 | 0 | 130* | 1.3
CN(C(=S)NC(=O)Cc1ccccc1)c1ccccc1 | 93 | 16 | -8 | 19 | 108 | 1.4
Nc1ccc2nc(-c3ccc(N)c(Cl)c3)[nH]c2c1 | 72 | 35 | -49 | 59 | 132* | 1.4
CCC(C)c1ccccc1NC(=O)COC(=O)c1ccc2[nH]c3c(c2c1)CCCC3 (configuration not stated) | 107 | -4 | -9 | -10 | 108 | 0.73
O=C(N/N=C1\CCCc2ccccc21)C(O)c1ccccc1 (configuration not stated) | 124 | -18 | 6 | 9 | 95 | 1.1
O=C(COc1ccc(Br)cc1)Nc1ccc(Cc2ccncc2)cc1 | 84 | 25 | -1 | -9 | 99 | 1.1
O=C(Nc1nnc(-c2ccncc2)s1)C1CCCO1 (configuration not stated) | 95 | 8 | -6 | 12 | 105 | 1.2
Cc1nccc2oc(=O)c(NC(=O)c3ccc(Cl)cc3)cc12 | 82 | 24 | -5 | -21 | 104 | 2.1
CC(C)c1ccc(NC(=O)c2cccnc2)cc1 | 89 | 15 | -47 | 103 | 143* | 2.7
COc1ccc(/C=C/c2ccncc2)cc1 | 87 | 19 | -48 | 49 | 144* | 1.9
COc1cccc(-c2noc(-c3cccs3)n2)c1 | 84 | 24 | -42 | 114 | 139* | 8.4*
Cc1ccccc1OCC(=O)Nc1nc2ccccc2[nH]1 | 77 | 32 | -42 | 114 | 136* | 2.1
Clc1ccc(OCc2nc3ccccc3[nH]2)cc1 | 87 | 20 | -51 | 184* | 144* | .

Screening data (PubChem)
